From BindingDB's records for doi:10.1016/j.ejmech.2021.113996 (The University of Michigan Medical School, 2022)
pIC50: −log10 of the molar value.

Key:
[1] = target: Phosphatidylinositol 4,5-bisphosphate 3-kinase catalytic subunit alpha isoform (Homo sapiens, UniProt P42336); assay: Inhibition of human PI3Kalpha by TR-FRET based Adapta assay
[2] = target: T1, Phosphatidylinositol 4,5-bisphosphate 3-kinase catalytic subunit delta isoform (Homo sapiens, UniProt O00329); assay: Inhibition of human PI3Kdelta by TR-FRET based Adapta assay
T1 sequence (O00329 whole entry): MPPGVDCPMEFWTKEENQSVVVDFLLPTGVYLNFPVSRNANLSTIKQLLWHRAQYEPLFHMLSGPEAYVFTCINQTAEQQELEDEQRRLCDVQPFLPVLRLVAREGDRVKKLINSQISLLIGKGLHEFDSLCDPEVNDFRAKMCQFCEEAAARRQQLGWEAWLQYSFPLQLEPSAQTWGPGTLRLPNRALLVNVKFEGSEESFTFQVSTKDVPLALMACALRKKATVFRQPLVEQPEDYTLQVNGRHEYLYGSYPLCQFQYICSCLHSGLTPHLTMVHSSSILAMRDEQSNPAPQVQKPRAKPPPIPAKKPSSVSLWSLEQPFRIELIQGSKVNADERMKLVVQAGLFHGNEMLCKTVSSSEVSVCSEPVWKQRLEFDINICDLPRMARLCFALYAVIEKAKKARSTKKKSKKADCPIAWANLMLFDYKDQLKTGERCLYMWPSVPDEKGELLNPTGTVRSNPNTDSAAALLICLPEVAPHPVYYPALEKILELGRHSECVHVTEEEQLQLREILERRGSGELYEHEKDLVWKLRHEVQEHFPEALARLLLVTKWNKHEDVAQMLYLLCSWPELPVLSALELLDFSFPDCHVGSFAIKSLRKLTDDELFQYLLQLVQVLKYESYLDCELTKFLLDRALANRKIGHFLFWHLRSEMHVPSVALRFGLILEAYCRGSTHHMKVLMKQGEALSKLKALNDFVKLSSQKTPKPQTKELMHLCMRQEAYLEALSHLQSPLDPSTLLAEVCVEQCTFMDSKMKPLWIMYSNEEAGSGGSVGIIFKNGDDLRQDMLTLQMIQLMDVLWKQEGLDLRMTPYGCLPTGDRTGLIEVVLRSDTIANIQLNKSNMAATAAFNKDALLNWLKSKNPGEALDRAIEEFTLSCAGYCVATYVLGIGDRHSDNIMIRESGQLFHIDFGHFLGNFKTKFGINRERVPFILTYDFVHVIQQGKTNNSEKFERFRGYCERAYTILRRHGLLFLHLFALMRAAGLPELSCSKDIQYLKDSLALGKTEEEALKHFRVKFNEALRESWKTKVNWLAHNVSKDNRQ

[3] = target: Phosphatidylinositol 4,5-bisphosphate 3-kinase catalytic subunit beta isoform (Homo sapiens, UniProt P42338); assay: Inhibition of human PI3Kbeta by TR-FRET based Adapta assay
Chain of Phosphatidylinositol 4,5-bisphosphate 3-kinase catalytic subunit beta isoform (P42338 whole entry, canonical isoform): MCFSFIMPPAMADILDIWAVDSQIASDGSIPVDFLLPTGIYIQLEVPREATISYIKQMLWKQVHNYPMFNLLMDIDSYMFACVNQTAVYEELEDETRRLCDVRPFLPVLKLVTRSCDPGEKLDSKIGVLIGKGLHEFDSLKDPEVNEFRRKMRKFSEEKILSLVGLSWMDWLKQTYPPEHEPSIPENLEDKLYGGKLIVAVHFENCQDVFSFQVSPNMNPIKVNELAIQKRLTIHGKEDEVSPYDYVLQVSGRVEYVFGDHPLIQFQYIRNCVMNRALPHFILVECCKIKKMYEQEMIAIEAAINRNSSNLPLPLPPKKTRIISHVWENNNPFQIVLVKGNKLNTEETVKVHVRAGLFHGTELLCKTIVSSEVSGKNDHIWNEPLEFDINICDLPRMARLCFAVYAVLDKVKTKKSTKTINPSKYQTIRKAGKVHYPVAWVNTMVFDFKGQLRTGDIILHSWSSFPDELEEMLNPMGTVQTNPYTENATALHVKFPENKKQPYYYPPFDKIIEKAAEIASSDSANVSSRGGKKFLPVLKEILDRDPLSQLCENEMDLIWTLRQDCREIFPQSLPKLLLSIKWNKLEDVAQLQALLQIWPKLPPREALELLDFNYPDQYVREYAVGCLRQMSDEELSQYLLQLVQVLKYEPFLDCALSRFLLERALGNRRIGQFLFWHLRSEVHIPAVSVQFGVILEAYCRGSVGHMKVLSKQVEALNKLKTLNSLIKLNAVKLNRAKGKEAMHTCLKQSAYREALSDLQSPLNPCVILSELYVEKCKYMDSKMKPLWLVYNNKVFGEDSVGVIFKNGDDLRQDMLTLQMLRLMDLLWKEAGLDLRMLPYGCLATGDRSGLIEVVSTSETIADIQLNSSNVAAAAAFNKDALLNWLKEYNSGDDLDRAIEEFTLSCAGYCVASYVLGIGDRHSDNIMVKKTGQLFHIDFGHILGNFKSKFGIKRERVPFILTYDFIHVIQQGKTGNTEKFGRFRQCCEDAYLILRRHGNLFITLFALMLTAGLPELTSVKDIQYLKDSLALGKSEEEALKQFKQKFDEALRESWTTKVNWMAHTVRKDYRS
Method in brief: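 Purified human PI3K isoforms α, β, γ and δ assayed by fluorescence-based Adapta TR-FRET lipid kinase assay (outsourced). Inhibitor range 0.1 nM–10 μM. IC₅₀ is the mean ± SEM of three experiments, each run in duplicate.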

[4] = target: Phosphatidylinositol 4,5-bisphosphate 3-kinase catalytic subunit gamma isoform (Homo sapiens, UniProt P48736); assay: Inhibition of human PI3Kgamma by TR-FRET based Adapta assay
Chain of Phosphatidylinositol 4,5-bisphosphate 3-kinase catalytic subunit gamma isoform (P48736 whole entry, canonical isoform): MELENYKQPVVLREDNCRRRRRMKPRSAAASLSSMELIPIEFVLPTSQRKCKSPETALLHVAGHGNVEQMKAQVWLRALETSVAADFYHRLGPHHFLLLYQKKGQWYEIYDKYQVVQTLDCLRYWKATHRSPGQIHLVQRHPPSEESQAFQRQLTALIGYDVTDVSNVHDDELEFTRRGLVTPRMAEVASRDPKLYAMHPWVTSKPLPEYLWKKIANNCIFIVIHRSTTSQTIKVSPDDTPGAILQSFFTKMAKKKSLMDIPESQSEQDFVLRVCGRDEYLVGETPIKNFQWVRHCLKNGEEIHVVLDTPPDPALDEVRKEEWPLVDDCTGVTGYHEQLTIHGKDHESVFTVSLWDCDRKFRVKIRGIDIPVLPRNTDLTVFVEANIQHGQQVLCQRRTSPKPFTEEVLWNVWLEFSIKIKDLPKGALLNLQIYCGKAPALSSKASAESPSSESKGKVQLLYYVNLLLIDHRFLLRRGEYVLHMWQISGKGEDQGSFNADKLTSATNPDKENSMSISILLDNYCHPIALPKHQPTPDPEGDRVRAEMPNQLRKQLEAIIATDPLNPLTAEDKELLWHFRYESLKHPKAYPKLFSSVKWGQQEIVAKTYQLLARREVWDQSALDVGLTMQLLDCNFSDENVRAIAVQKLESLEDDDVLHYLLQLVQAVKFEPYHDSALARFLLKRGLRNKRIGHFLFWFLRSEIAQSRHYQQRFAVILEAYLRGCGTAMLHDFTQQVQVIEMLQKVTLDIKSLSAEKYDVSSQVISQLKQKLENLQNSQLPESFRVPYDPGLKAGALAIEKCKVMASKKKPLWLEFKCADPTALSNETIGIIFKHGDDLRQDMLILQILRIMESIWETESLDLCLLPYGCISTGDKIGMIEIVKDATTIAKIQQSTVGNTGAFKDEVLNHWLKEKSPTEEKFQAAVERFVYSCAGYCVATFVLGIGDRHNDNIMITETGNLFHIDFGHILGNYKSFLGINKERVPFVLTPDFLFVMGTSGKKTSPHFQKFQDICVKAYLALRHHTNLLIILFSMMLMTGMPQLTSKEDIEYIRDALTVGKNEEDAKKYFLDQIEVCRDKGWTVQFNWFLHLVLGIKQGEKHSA

Chain of Phosphatidylinositol 4,5-bisphosphate 3-kinase catalytic subunit alpha isoform (P42336 whole entry, canonical isoform): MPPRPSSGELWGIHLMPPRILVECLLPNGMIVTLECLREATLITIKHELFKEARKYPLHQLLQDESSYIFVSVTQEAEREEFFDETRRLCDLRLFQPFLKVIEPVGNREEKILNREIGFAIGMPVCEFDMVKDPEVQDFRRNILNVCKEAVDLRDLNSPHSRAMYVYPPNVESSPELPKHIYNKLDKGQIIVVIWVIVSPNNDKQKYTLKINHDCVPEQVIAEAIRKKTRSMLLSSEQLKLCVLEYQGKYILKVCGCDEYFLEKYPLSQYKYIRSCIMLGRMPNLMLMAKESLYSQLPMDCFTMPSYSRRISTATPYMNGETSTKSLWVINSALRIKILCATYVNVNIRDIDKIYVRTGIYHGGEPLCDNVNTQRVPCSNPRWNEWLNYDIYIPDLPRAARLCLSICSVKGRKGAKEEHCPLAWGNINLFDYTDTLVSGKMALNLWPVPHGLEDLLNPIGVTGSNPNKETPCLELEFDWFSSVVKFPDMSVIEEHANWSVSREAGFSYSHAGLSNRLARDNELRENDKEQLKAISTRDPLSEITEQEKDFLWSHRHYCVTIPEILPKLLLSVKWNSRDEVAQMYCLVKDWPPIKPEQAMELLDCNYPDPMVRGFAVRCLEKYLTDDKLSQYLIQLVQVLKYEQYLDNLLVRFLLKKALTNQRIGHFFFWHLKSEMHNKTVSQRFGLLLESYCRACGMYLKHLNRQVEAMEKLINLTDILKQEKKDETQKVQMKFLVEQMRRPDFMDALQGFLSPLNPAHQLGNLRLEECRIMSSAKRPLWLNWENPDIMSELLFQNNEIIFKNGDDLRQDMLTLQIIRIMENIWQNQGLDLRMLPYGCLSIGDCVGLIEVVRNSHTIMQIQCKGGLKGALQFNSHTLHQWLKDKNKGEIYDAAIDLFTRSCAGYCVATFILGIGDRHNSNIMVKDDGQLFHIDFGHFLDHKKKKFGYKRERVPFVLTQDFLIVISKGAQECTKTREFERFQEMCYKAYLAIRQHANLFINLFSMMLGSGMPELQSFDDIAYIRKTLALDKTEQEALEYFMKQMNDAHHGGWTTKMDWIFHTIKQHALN

CC(=O)N1CCN(c2nc(N3CCOCC3)nc(-n3c(C(F)F)nc4ccccc43)n2)CC1
pIC50 [1]: 8.09
pIC50 [2]: 8.54

CNCCN(CCO)c1nc(N2CCOCC2)nc(-n2c(C(F)F)nc3ccccc32)n1
pIC50 [1]: 6.83
pIC50 [2]: 7.33
pIC50 [3]: 6.20
pIC50 [4]: 6.06

FC(F)c1nc2ccccc2n1-c1nc(N2CCNCC2)nc(N2CCOCC2)n1
pIC50 [1]: 6.74
pIC50 [2]: 6.85
